According to publication PMC9200056 (Chemical Science, 2022):
Non-standard residues stand in square brackets, D forms with d. *: point of attachment. 1Nal = N[C@@H](Cc1cccc2ccccc12)C(=O)O; ACC = NC(=O)Cc1cc(=O)oc2cc(N*)ccc12; Igl = N[C@H](C(=O)O)C1Cc2ccccc2C1; hArg = N=C(N)NCCCC[C@H](N)C(=O)O; Dab = NCC[C@H](N)C(=O)O; Cbz = O=C(OCc1ccccc1)*

Experiments:
Format in all cases: biochemical
thrombin in human plasma = test: Thrombin labeling by fluorescent ABP in human plasma; settings: EDTA plasma diluted 7.5 times, probe 20 μM, 60 min, 37 °C; SDS–PAGE
Summary of the method: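 Human plasma from EDTA-anticoagulated whole blood, diluted 7.5-fold in Tris/NaCl/5 mM CaCl2 buffer, pH 7.4, incubated 1:1 with thrombin-directed Cy7 probe (1–20 μM) for 60 min at 37 °C. Reduced in SDS/DTT at 95 °C, run on 12% SDS–PAGE and blotted. Sheep anti-fII for 7 h, then Alexa 680 secondary. Cy7 imaged at 784 nm, antibody at 658 nm. At least 3 replicates.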

[1] = biological target: APC (activated protein C) (Homo sapiens, UniProt P04070); test: Initial substrate screening; settings: for increase in activity on exchanging L-Nle(O-Bzl) (SMA4) at P3: initial screening, 1 μM substrate, relative to SMA4
Summary of the method: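 Plasma-derived human APC (thrombin–thrombomodulin-activated) was preincubated 15 min at 37 °C in Tris/NaCl/CaCl2 buffer, pH 7.4, then added to ACC substrates at 1 μM final. Final APC was 50–90 nM, chosen per substrate set. ACC release was read at 355/460 nm for 30 min. Rates (RFU s−1) came from the linear portion and were adjusted to equal enzyme activity; at least 2 repeats were averaged.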

fXa (factor Xa) [2] = biological target: T1, fXa (factor Xa) (Homo sapiens, UniProt P00742); test: Inhibition kinetics; settings: ratio of kobs/I values
fXa (factor Xa) [3] = biological target: T1, fXa (factor Xa); test: Substrate kinetics
Summary of the method: (§1)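 Purified plasma-derived human enzymes were preincubated 15 min at 37 °C in Tris/NaCl/CaCl2 buffer, pH 7.4. They were added to eight serially diluted ACC substrate concentrations (4.68 nM–741 μM overall). ACC release was followed at 355/460 nm for 30 min at 37 °C to derive kcat, KM and kcat/KM; at least duplicate runs were averaged.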

thrombin [4] = biological target: T2, thrombin (Homo sapiens, UniProt P00734); test: Inhibition kinetics; settings: ratio of kobs/I values
thrombin [5] = biological target: T2, thrombin; test: Substrate kinetics; settings: ratio of kcat/KM values
Summary of the method: as §1

APC in human plasma = test: APC labeling by fluorescent ABP in human plasma; settings: EDTA plasma diluted 7.5 times, probe 20 μM, 60 min, 37 °C; SDS–PAGE
Summary of the method: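 Human plasma from EDTA-anticoagulated whole blood, diluted 7.5-fold in 20 mM Tris, 150 mM NaCl, 5 mM CaCl2, pH 7.4, mixed 1:1 with APC-directed Cy5 probe (1–20 μM), 60 min, 37 °C. SDS/DTT reduction at 95 °C for 5 min, then 12% SDS–PAGE and nitrocellulose blot. Chicken anti-protein C for 7 h, then Alexa 488 secondary. Cy5 imaged at 658 nm, antibody at 488 nm. At least 3 replicates.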

fXa (factor Xa) [6] = biological target: T1, fXa (factor Xa); test: Initial substrate screening; settings: 1 μM substrate, relative to SMX15
Summary of the method: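 ACC fluorogenic substrates at 1 μM final, from 10 mM stocks diluted 100-fold in DMSO. fXa (7–100 nM, set per substrate for adequate signal) preincubated 15 min at 37 °C in 20 mM Tris, 150 mM NaCl, 5 mM CaCl2, pH 7.4. Hydrolysis read for 30 min at 37 °C (ex 355, em 460 nm). Linear-phase RFU s−1 normalised to equal enzyme activity, averaged over at least two repeats.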

T1 sequence (P00742 235-488 limits assumed): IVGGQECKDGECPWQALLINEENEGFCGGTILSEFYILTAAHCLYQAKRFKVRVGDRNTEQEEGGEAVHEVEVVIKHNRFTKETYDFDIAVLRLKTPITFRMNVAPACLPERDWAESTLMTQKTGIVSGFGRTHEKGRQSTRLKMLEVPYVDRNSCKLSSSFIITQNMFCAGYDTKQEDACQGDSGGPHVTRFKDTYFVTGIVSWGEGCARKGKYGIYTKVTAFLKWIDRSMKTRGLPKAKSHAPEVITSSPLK
T1 sequence (P00742 41-179 partner limits assumed): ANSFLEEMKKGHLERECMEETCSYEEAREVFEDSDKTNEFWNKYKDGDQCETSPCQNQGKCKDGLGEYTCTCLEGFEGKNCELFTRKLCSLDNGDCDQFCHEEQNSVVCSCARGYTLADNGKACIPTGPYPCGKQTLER
Sequence of APC (activated protein C) (P04070 212-461 limits assumed): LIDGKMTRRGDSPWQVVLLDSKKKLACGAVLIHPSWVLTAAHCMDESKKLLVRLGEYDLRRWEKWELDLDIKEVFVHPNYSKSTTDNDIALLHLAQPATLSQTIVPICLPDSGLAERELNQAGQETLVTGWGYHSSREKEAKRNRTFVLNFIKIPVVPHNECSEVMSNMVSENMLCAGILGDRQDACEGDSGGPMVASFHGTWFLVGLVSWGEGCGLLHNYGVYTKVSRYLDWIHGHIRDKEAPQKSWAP
Sequence of APC (activated protein C) (P04070 43-197 partner limits assumed): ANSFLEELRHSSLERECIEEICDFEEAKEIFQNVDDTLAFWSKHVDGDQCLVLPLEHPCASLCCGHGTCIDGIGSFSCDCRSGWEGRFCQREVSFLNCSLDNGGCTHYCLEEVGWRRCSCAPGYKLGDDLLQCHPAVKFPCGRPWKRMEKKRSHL

Substance: Cy7–6-Ahx–hCha–Cys(MeBzl)–Pip–Arg^P(OPh)2 [P-SMII222]
- selectivity of thrombin labeling in human plasma at 20 μM probe (thrombin in human plasma): selectivity was maintained with thrombin labeling

Substance: Ac-Lys-Agp-Lys(2-Cl-Z)-Arg-AC C [SMA2]
- increase in activity on exchanging L-Nle(O-Bzl) (SMA4) at P3 [1]: 22 fold

Substance: Ac-Lys-Glu(Bzl)-Lys(2-Cl-Z)-Arg-AC C [SMA3]
- increase in activity on exchanging L-Nle(O-Bzl) (SMA4) at P3 [1]: 5.5 fold

Substance: Cy3–6-Ahx–DPro–hArg–1-Nal–Arg^P(OPh)2 [P-SMX152]
- inhibition of APC less efficient than fXa (fXa (factor Xa) [2]): 75 fold

Substance: Ac-Lys-Dab(Z )-Lys(2-Cl-Z)-Arg-AC C [SMA1]
- increase in activity on exchanging L-Nle(O-Bzl) (SMA4) at P3 [1]: 13 fold

Substance: Ac-[dP][hArg][1Nal]R-{ACC} (SMILES CC(=O)N1CCC[C@@H]1C(=O)N[C@@H](CCCCNC(=N)N)C(=O)N[C@@H](Cc1cccc2ccccc12)C(=O)N[C@@H](CCCNC(=N)N)C(=O)Nc1ccc2c(CC(N)=O)cc(=O)oc2c1) [SMX15]
- times more hydrolyzed by fXa than by thrombin (fXa (factor Xa) [3]; ratio of kcat/KM values): 358 times

Substance: Ac-K[Dab](Cbz)[Igl]R-{ACC} (SMILES CC(=O)N[C@@H](CCCCN)C(=O)N[C@@H](CCNC(=O)OCc1ccccc1)C(=O)N[C@H](C(=O)N[C@@H](CCCNC(=N)N)C(=O)Nc1ccc2c(CC(N)=O)cc(=O)oc2c1)C1Cc2ccccc2C1) [SMA5]
- cleaved more efficiently than the best natural substrate (SMA54) ([1]; relative to SMA54): approximately 50 fold

Substance: Ac–hCha–Cys(MeBzl)–Pip–Arg^P(OPh)2 [I-SMII22]
- kobs/I selectivity: thrombin inhibition more rapid than APC (thrombin [4]): 348 fold
- kobs/I selectivity: thrombin inhibition more rapid than fXa (thrombin [4]): 2087 fold

Substance: Ac–hCha–Cys(MeBzl)–Pip–Arg–ACC [SMII22]
- kcat/KM selectivity for thrombin over APC (thrombin [5]): 3383 fold
- kcat/KM selectivity for thrombin over fXa (thrombin [5]): 162 fold

Substance: Cy5–6-Ahx–Lys–Dab(Z)–Lys–Arg^P(OPh)2 [P-SMA172]
- off-target labeling in human plasma at 20 μM probe (APC in human plasma): only minor additional labeling between 25 and 35 kDa

Substance: Ac-Gln-hArg-1-Nal-Arg-AC C [SMX14]
- change of overall activity on replacing D-Pro (SMX15) at P4 (fXa (factor Xa) [6]): only a slight decrease in the overall activity

Substance: Ac-M[hArg][1Nal]R-{ACC} (SMILES CSCC[C@H](NC(C)=O)C(=O)N[C@@H](CCCCNC(=N)N)C(=O)N[C@@H](Cc1cccc2ccccc12)C(=O)N[C@@H](CCCNC(=N)N)C(=O)Nc1ccc2c(CC(N)=O)cc(=O)oc2c1) [SMX61]
- increase of the kcat/KM value on exchanging D-Pro at P4 (SMX15) for L-Met (fXa (factor Xa) [3]; fXa, relative to SMX15): 55%

Substance: Ac-Arg(NO2)-hArg-1-Nal-Arg-AC C [SMX13]
- change of overall activity on replacing D-Pro (SMX15) at P4 (fXa (factor Xa) [6]): only a slight decrease in the overall activity
